Rows were chosen to be rich in hits. Some 2.9% of all compounds tested hit in one or more screens of this group.
Kir21 inh: Kir2.1 (mouse) channel inhibition | P35561 | HEK293-Kir2.1, FluxOR thallium flux fluorescence; hits give low values | B-score at 10 µM | 0.85% of 310,000 active | AID 1672;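 active = fluorescence ratio B-score at or below minus 3 SD of library scores, with starting-brightness B-score within 2 SD, cut at about -4.2 in these data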;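 note: channel flux triggered by added potassium and thallium sulfate stimulus; B-score of peak minus minimum fluorescence over baseline after thallium stimulus; more negative B-score means stronger Kir2.1 block with less thallium influx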
Target sequence (P35561 whole entry, looked up): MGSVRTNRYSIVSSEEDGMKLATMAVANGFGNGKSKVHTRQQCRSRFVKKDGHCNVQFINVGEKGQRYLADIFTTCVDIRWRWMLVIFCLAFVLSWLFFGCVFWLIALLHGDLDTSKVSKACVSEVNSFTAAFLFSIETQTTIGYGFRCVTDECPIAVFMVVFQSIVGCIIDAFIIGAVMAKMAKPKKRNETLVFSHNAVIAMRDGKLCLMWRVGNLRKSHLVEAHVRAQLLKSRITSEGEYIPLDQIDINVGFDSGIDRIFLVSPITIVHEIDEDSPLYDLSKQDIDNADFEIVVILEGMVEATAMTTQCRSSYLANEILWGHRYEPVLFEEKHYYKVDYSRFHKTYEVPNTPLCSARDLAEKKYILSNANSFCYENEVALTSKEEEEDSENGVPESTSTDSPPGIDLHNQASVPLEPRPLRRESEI
TRPC4 block: blocks the mouse TRPC4 cation channel. 0.39% of 300,000 active. Q9QUQ5. B-score at 10 µM. HEK293 TRPC4beta/mu-opioid, DAMGO-evoked Fluo4 calcium flux; hits give low values;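 active = B-score over 3 SD under the library average, no early fluorescence shift, positive overall ratio signal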
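Assay system: TRPC4beta/mu-opioid receptor HEK293 cell line; compound dosing: single concentration per test compound; detection: Fluo4 Ca2+ flux fluorescence; evaluation: per-well B score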
TRPC4 agonist: TRPC4 (mouse) channel activation. Q9QUQ5. B-score at 10 µM. HEK293 TRPC4beta/mu-opioid, Fluo4 calcium fluorescence; hits give high values. 0.49% of 310,000 active;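 active = B-score above 5 SD of library B-scores, and initial fluorescence ratio not above library mean plus 5 SD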;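 note: positive B-score marks a calcium rise read as TRPC4 activation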
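System – HEK293 cells stably co-expressing mouse TRPC4beta and mu-opioid receptor · Signal – Fluo4 calcium-sensitive dye fluorescence, kinetic, 1 Hz baseline · Benchmarks – buffer (low) and maximal DAMGO (high) · Read-out – B score of integrated fluorescence ratio per well · Incubation – dye loading 45 min room temperature, 110 s kinetic read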
TRPC6 inh: inhibitors of mouse TRPC6 channel. AID 2553. B-score at 10 µM. 1.1% of 310,000 active. HEK293-TRPC6, membrane potential dye, ACh-evoked depolarization; hits give low values;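 active = B-score under library mean minus 3 SD, initial fluorescence not abnormally high, positive integrated signal ratio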;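 note: B-score derived from integrated fluorescence ratio over the kinetic read; more negative B-score means stronger inhibition of depolarization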
TRPC6 act: activates the mouse TRPC6 cation channel. AID 2550. Q61143. B-score at 10 µM. 0.13% of 310,000 active. HEK293-TRPC6 membrane potential dye fluorescence; hits give high values;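 active = B-score of the integrated fluorescence ratio above library mean plus 3 SD, and starting fluorescence ratio within library mean plus 5 SD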;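 note: higher score means more depolarization so channel activation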
TRPC4 potent: allosterically enhances the mouse TRPC4 cation channel; HEK293 TRPC4beta/mu-opioid, DAMGO EC20, Fluo-4 Ca2+ flux; hits give high values; B-score at 10 µM; 0.42% of 310,000 active; AID 2227;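 active = B-score of calcium response area above 5 SD of library B-scores, with initial fluorescence ratio within 5 SD of library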
Of the large screens only hits and unclear results are named; the others gave an inactive call.

CNC(=O)c1oc(-c2ccc(Cl)cc2)nc1C	none
CC(C)Oc1ccc(OCCCN2CCCCCC2)cc1	none
COc1ccc(C[C@H]2CN3C(=NC[C@@H]3Cc3ccccc3)N2CCNC(=O)CCC2CCCCC2)cc1	Kir21 inh -11, TRPC4 agonist 60
Cc1ccc(C)c(N2CCN(CCCNC(=O)CCn3c(=O)c4cccn4c4cccnc43)CC2)c1	none
COc1ccc(OCCNc2cc(N3CCCCC3)ccc2[N+](=O)[O-])cc1	none
C=CCn1c(=O)c2c(C)c(C)sc2n2c(Nc3ccc(OC)cc3)nnc12	none
Cc1ccccc1-c1nc(CN2CCC(C(=O)NCc3cccs3)CC2)c(C)o1	TRPC4 block -6
Cc1ccc(N2C(=O)CC(N3CCN(C4CCc5ccccc5C4)CC3)C2=O)cc1 (configuration not stated)	none
Cc1ccc(NC(=O)CNCC(c2ccccc2)N(C)C)cc1F (configuration not stated)	TRPC4 agonist 147
Cc1cccc(C(=O)Nc2cccnc2Cl)c1	none
Nc1nc(Cl)nc2c1ncn2[C@@H]1O[C@H](CO)[C@@H](O)[C@H]1O	TRPC4 agonist 50
O=C(Cc1cn(Cc2cccc(Cl)c2)c2ccccc12)N1CCCC1	Kir21 inh -5.2, TRPC4 potent 16
Cc1onc(-c2ccccc2)c1C(=O)NC(=S)NNC(=O)c1ccco1	TRPC4 agonist 84
CN(C)CCN(C(=O)c1ccc(S(=O)(=O)N2CCCC2)cc1)c1nc2ccc(Br)cc2s1	none
CC1CCCCN1S(=O)(=O)c1ccc(C(=O)N(CCCN(C)C)c2nc3ccc(Br)cc3s2)cc1 (configuration not stated)	TRPC4 agonist 143
O=C(COc1ccc(F)cc1Br)N1CCN(S(=O)(=O)/C=C/c2ccccc2)CC1	TRPC4 potent 12
CCOC(=O)/C(C#N)=C\N(C)C	none
COc1ccc(CNC(=O)c2cccnc2Sc2ccc(C)c(C)c2)cc1	none
S=C1NC2(CCCC2)Nc2ccccc21	none
CCOc1ccc(CCNC(=O)CSCc2ccc(C)cc2)cc1OCC	Kir21 inh -6
O=C(C[N+]1(CC#Cc2ccccc2)CCCCC1)c1ccc(Cl)cc1	TRPC4 block -6
Clc1cc(/C=N\NC2=NCCN2)cc(Cl)n1	TRPC4 potent 18
N=c1c2c(n(Cc3cccc(Cl)c3)c3c1CCC3)CCCC2	none
COc1ccc(NC(=O)C(NC(C)=O)C(=O)NCc2ccccc2OC)cc1 (configuration not stated)	none
COc1cccc(OC)c1C(=O)Nc1ccc(N2CCN(C(=O)c3cccs3)CC2)cc1	none
Cc1cc(Nc2cccc(Br)c2)c2ccccc2n1	none
CCCC(=O)N/C(N)=N/c1nc(C)c2ccccc2n1	TRPC4 potent 19
O=S(=O)(c1ccc(Br)cc1)N1CCCc2ccccc21	Kir21 inh -4.86
CN[C@@H]1CC[C@H](c2ccc(Cl)c(Cl)c2)c2ccccc21	Kir21 inh -5.8, TRPC4 potent 14
O=C(Nc1ccnn1C1CCN(CCCc2ccccc2)CC1)c1ccccc1	none
OC1(c2cccs2)CN(c2ccc(Cl)cc2)C2=[N+]1CCCC2 (configuration not stated)	TRPC4 block -6
COc1ccc(OC)c(NC2=NC3(CCCC3)N=C(N)N2)c1	none
O=C1CC(NS(=O)(=O)c2cccs2)CN1c1ccccc1 (configuration not stated)	TRPC4 potent 18
CN(Cc1ccccc1)C(=O)CCS(=O)(=O)c1ccc2c(c1)n(C)c(=O)c(=O)n2C	none
Cc1c(Cl)cccc1NC(=S)NCCc1ccccn1	TRPC4 agonist 60
COc1ccccc1C1c2ccc3ccccc3c2Oc2ncn(CCCO)c(=N)c21 (configuration not stated)	none
Cc1ccc(S(=O)(=O)CCC(=O)N2CCc3ccccc32)cc1	none
Cc1nc(N2CCN(Cc3ccc4c(c3)OCO4)CC2)nc2c1C(=O)CC(c1ccco1)C2 (configuration not stated)	none
Cc1ccc(SCc2c(C#N)c3ccccc3n2C)cc1	Kir21 inh -6.6
S=C(NCc1ccc2c(c1)OCO2)NC1CCN(Cc2ccccc2)CC1	Kir21 inh -12
Cc1ccc(OCC(=O)N2N=C(C(F)(F)F)CC2(O)C(C)(C)C)cc1C (configuration not stated)	Kir21 inh -4.25
Cc1cc(C)nc(SCc2cc(=O)c(OC(=O)c3cccc([N+](=O)[O-])c3)co2)n1	none

Bioassay records from PubChem BioAssay.
